Values after ≈ are worked out from the molar mass of the structure shown.
System: Mycobacterium tuberculosis
Assay: Antimycobacterial activity against Mycobacterium tuberculosis H37Rv ATCC 27294 after 28 days by agar dilution technique
Type: functional
Settings: H37Rv ATCC 27294, 672 h
How it was run: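 Agar dilution in Middlebrook 7H11 with OADC supplement. Two-fold serial dilutions from 50.0 down to 0.4 µg/mL were incorporated into the agar. Inoculum of H37Rv came from fresh 7H11/OADC slants, suspended in saline diluted to […]. 5 μL was spotted per tube, incubated at 37 °C and read after 28 days. MIC was the lowest concentration giving complete growth inhibition, done in triplicate.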

`Cc1ccc(-c2cn(C(CN3CCNCC3)c3ccc4sc5ccccc5c4c3)nn2)cc1` (stereo not drawn) and `CC(C)(C)c1ccc(-c2cn(C(CN3CCNCC3)c3ccc4sc5ccccc5c4c3)nn2)cc1` (stereo not drawn) are the same in MIC: 6.25 µg/mL (≈ 13.8 µM) for the first, 6.25 µg/mL (≈ 12.6 µM) for the second.

Going from `CCCCc1cn(C(CN2CCNCC2)c2ccc3sc4ccccc4c3c2)nn1` (stereo not drawn) to `CCCCc1cn(C(CN2CCOCC2)c2ccc3sc4ccccc4c3c2)nn1` (stereo not drawn), the MIC rises from 12.5 µg/mL (≈ 29.8 µM) to 50 µg/mL (≈ 119 µM) (4-fold).

Compared with `c1ccc(-c2cn(C(CN3CCNCC3)c3ccc4sc5ccccc5c4c3)nn2)cc1` (stereo not drawn), `c1ccc(-c2cn(C(CN3CCOCC3)c3ccc4sc5ccccc5c4c3)nn2)cc1` (stereo not drawn) is 4-fold higher in MIC: 12.5 µg/mL (≈ 28.4 µM) for the first, 50 µg/mL (≈ 113 µM) for the second.

`O=[N+]([O-])c1ccc(-c2cn(C(CN3CCCCC3)c3ccc4sc5ccccc5c4c3)nn2)cc1` (stereo not drawn) and `Cc1ccc(-c2cn(C(CN3CCCCC3)c3ccc4sc5ccccc5c4c3)nn2)cc1` (stereo not drawn) are the same in MIC: 50 µg/mL (≈ 103 µM) for the first, 50 µg/mL (≈ 110 µM) for the second.

Going from `Fc1ccc(-c2cn(C(CN3CCNCC3)c3ccc4sc5ccccc5c4c3)nn2)c(Cl)c1` (stereo not drawn) to `Fc1ccc(-c2cn(C(CN3CCCCC3)c3ccc4sc5ccccc5c4c3)nn2)c(Cl)c1` (stereo not drawn), the MIC rises from 1.56 µg/mL (≈ 3.17 µM) to 50 µg/mL (≈ 102 µM) (32-fold).

Compared with `Cc1ccc(-c2cn(C(CN3CCN(CCO)CC3)c3ccc4sc5ccccc5c4c3)nn2)cc1` (stereo not drawn), `CC(C)(C)c1ccc(-c2cn(C(CN3CCN(CCO)CC3)c3ccc4sc5ccccc5c4c3)nn2)cc1` (stereo not drawn) is 2-fold lower in MIC: 50 µg/mL (≈ 100 µM) for the first, 25 µg/mL (≈ 46.3 µM) for the second.

Going from `CCCCc1cn(C(CN2CCN(CCO)CC2)c2ccc3sc4ccccc4c3c2)nn1` (stereo not drawn) to `CCCCc1cn(C(CN2CCSCC2)c2ccc3sc4ccccc4c3c2)nn1` (stereo not drawn), the MIC rises from 6.25 µg/mL (≈ 13.5 µM) to 25 µg/mL (≈ 57.3 µM) (4-fold).

Compared with `CC(C)(C)c1ccc(-c2cn(C(CN3CCSCC3)c3ccc4sc5ccccc5c4c3)nn2)cc1` (stereo not drawn), `Cc1ccc(-c2cn(C(CN3CCSCC3)c3ccc4sc5ccccc5c4c3)nn2)cc1` (stereo not drawn) is 2-fold higher in MIC: 6.25 µg/mL (≈ 12.2 µM) for the first, 12.5 µg/mL (≈ 26.6 µM) for the second.

Going from `O=[N+]([O-])c1ccc(-c2cn(C(CN3CCNCC3)c3ccc4sc5ccccc5c4c3)nn2)cc1` (stereo not drawn) to `O=[N+]([O-])c1ccc(-c2cn(C(CN3CCOCC3)c3ccc4sc5ccccc5c4c3)nn2)cc1` (stereo not drawn), the MIC rises from 3.12 µg/mL (≈ 6.44 µM) to 50 µg/mL (≈ 103 µM) (16-fold).

Going from `Cc1ccc(-c2cn(C(CN3CCOCC3)c3ccc4sc5ccccc5c4c3)nn2)cc1` (stereo not drawn) to `CC(C)(C)c1ccc(-c2cn(C(CN3CCOCC3)c3ccc4sc5ccccc5c4c3)nn2)cc1` (stereo not drawn), the MIC falls from 25 µg/mL (≈ 55 µM) to 6.25 µg/mL (≈ 12.6 µM) (4-fold).

`O=[N+]([O-])c1ccc(-c2cn(C(CN3CCN(CCO)CC3)c3ccc4sc5ccccc5c4c3)nn2)cc1` (stereo not drawn) and `OCCN1CCN(CC(c2ccc3sc4ccccc4c3c2)n2cc(-c3ccccc3)nn2)CC1` (stereo not drawn) are the same in MIC: 12.5 µg/mL (≈ 23.6 µM) for the first, 12.5 µg/mL (≈ 25.8 µM) for the second.

Compared with `Fc1ccc(-c2cn(C(CN3CCSCC3)c3ccc4sc5ccccc5c4c3)nn2)c(Cl)c1` (stereo not drawn), `Fc1ccc(-c2cn(C(CN3CCOCC3)c3ccc4sc5ccccc5c4c3)nn2)c(Cl)c1` (stereo not drawn) is 2-fold higher in MIC: 12.5 µg/mL (≈ 24.6 µM) for the first, 25 µg/mL (≈ 50.7 µM) for the second.

Going from `OCCN1CCN(CC(c2ccc3sc4ccccc4c3c2)n2cc(-c3ccc(F)cc3Cl)nn2)CC1` (stereo not drawn) to `c1ccc(-c2cn(C(CN3CCCCC3)c3ccc4sc5ccccc5c4c3)nn2)cc1` (stereo not drawn), the MIC falls from 12.5 µg/mL (≈ 23.3 µM) to 0.78 µg/mL (≈ 1.78 µM) (16-fold).

Compared with `CC(C)(C)c1ccc(-c2cn(C(CN3CCCCC3)c3ccc4sc5ccccc5c4c3)nn2)cc1` (stereo not drawn), `O=[N+]([O-])c1ccc(-c2cn(C(CN3CCSCC3)c3ccc4sc5ccccc5c4c3)nn2)cc1` (stereo not drawn) is 8-fold higher in MIC: 3.12 µg/mL (≈ 6.31 µM) for the first, 25 µg/mL (≈ 49.8 µM) for the second.

First: CCCCc1cn(C(CN2CCCCC2)c2ccc3sc4ccccc4c3c2)nn1 (stereo not drawn)
Second: c1ccc(-c2cn(C(CN3CCSCC3)c3ccc4sc5ccccc5c4c3)nn2)cc1 (stereo not drawn)
The MIC of the first is 64-fold lower: 0.78 µg/mL (≈ 1.86 µM) for the first, 50 µg/mL (≈ 109 µM) for the second.

Going from `CC[C@@H](CO)NCCN[C@@H](CC)CO` [ETHAMBUTOL] to `NNC(=O)c1ccncc1` [ISONIAZID], the MIC falls from 3.13 µg/mL (≈ 15.3 µM) to 0.1 µg/mL (≈ 0.729 µM) (31-fold).

In the case of `NC(=O)c1cnccn1` [PYRAZINAMIDE], the MIC is reported as 50 µg/mL (≈ 406 µM).

Source: ChEMBL document CHEMBL3804758, “Click-based synthesis and antitubercular evaluation of novel dibenzo[b,d]thiophene-1,2,3-triazoles with piperidine, piperazine, morpholine and thiomorpholine appendages” (Bioorg Med Chem Lett, 2016)
